Our source for the EC50 and Activity values is ChEMBL document CHEMBL1139111, “Structure-activity relationship studies on quorum sensing ComX(RO-E-2) pheromone” (Bioorg Med Chem Lett, 2007).

*1 amine or outer side, *2 acyl side, *3 side chain or, on linkers, in order; H or OH if unused. Where a SMILES comes first, the peptide text is derived from it. [ ]: non-standard residue; d: D form. X1 = CC(C)=CCC/C(C)=C\C[C@@]12c3ccccc3N[C@@H]1N([*:1])C[C@@H]2C(=O)[*:2] A value given as a limit tells only on which side of the number the result lay.

The nature of test [1]: Activity at beta-galactosidase in Bacillus subtilis. The gist of the method:
(§1)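 B. subtilis tester strain carrying an srfA-lacZ fusion that responds to added pheromone. Overnight culture diluted 100-fold, added to sample solution, incubated 37 °C, 5 h, 150 rpm. β-Galactosidase measured with o-nitrophenyl-β-D-galactopyranoside at 30 °C, read at 420 nm. Analogs tested at concentrations up to 300 nM.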

The subject of another test is Bacillus subtilis. The test can be described thus: Activity at beta-galactosidase in Bacillus subtilis relative to ComXRO-E-2. More on the design: concentration or dose not given beside the values. The gist of the method:
as §1

For `CC[C@H](C)[C@H](NC(=O)CN)C(=O)N[C@@H](Cc1ccccc1)C(=O)N1C[C@H](C(=O)N[C@@H](CCC(=O)O)C(=O)N[C@@H](CCC(N)=O)C(=O)O)[C@]2(C/C=C(/C)CCC=C(C)C)c3ccccc3N[C@H]12` (H-GIF[X1]EQ-OH), the EC50 in test [1] turned out to be 1 nM. The Activity with Bacillus subtilis is 100%.

In test [1], `CC(C)=CCC/C(C)=C\C[C@@]12c3ccccc3N[C@@H]1NC[C@@H]2C(=O)N[C@@H](CCC(=O)O)C(=O)N[C@@H](CCC(N)=O)C(=O)O` gave a half-maximal effective concentration (EC50) above 300 nM. The same molecule displayed an Activity with Bacillus subtilis of 15%.

Consider `CC(C)=CCC/C(C)=C\C[C@@]12c3ccccc3N[C@@H]1N(C(=O)[C@@H](N)Cc1ccccc1)C[C@@H]2C(=O)N[C@@H](CCC(=O)O)C(=O)O`, for which the half-maximal effective concentration (EC50) in test [1] worked out at 20 nM. Further, in the test with Bacillus subtilis, the Activity came out at 60%.

As to `CC[C@H](C)[C@H](NC(=O)CN)C(=O)N[C@@H](Cc1ccccc1)C(=O)N1C[C@H](C(=O)N[C@@H](CCC(=O)O)C(=O)O)[C@]2(C/C=C(/C)CCC=C(C)C)c3ccccc3N[C@H]12` (H-GIF[X1]E-OH), the concentration for a half-maximal effect (EC50) in test [1] worked out at 20 nM. Besides, the Activity in the test on Bacillus subtilis stood at 80%.

In turn, `CC[C@H](C)[C@H](NC(=O)CN)C(=O)N[C@@H](Cc1ccccc1)C(=O)N1C[C@H](C(=O)N[C@@H](C)C(=O)N[C@@H](CCC(N)=O)C(=O)O)[C@]2(C/C=C(/C)CCC=C(C)C)c3ccccc3N[C@H]12` (H-GIF[X1]AQ-OH) gave an EC50 in test [1] of 3 nM. The Activity with Bacillus subtilis is 100%.

For `CC(C)=CCC/C(C)=C\C[C@@]12c3ccccc3N[C@@H]1N(C(=O)[C@H](Cc1ccccc1)NC(=O)[C@H](C)NC(=O)CN)C[C@@H]2C(=O)N[C@@H](CCC(=O)O)C(=O)N[C@@H](CCC(N)=O)C(=O)O` (H-GAF[X1]EQ-OH), it took 10 nM to reach a half-maximal effect in test [1] (EC50). Further, in the test on Bacillus subtilis, the Activity is 95%.

In the case of `CC(C)=CCC/C(C)=C\C[C@@]12c3ccccc3N[C@@H]1N(C(=O)[C@@H](N)Cc1ccccc1)C[C@@H]2C(=O)N[C@@H](CCC(=O)O)C(=O)N[C@@H](CCC(N)=O)C(=O)O`, in test [1], the EC50 is 8 nM. Also, the Activity with Bacillus subtilis was determined as 70%.

In turn, `CC[C@H](C)[C@H](N)C(=O)N[C@@H](Cc1ccccc1)C(=O)N1C[C@H](C(=O)N[C@@H](CCC(=O)O)C(=O)O)[C@]2(C/C=C(/C)CCC=C(C)C)c3ccccc3N[C@H]12` had a half-maximal effective concentration (EC50) in test [1] of 20 nM. The same molecule gave an Activity in the test on Bacillus subtilis of 80%.

In test [1], `CC[C@H](C)[C@H](NC(=O)CN)C(=O)N[C@@H](C)C(=O)N1C[C@H](C(=O)N[C@@H](CCC(=O)O)C(=O)N[C@@H](CCC(N)=O)C(=O)O)[C@]2(C/C=C(/C)CCC=C(C)C)c3ccccc3N[C@H]12` (H-GIA[X1]EQ-OH) registered a concentration giving a half-maximal response (EC50) of 20 nM. This molecule displayed an Activity in the test with Bacillus subtilis of 90%.

`CC[C@H](C)[C@H](NC(=O)CNC(=O)[C@H](C)N)C(=O)N[C@@H](Cc1ccccc1)C(=O)N1C[C@H](C(=O)N[C@@H](CCC(=O)O)C(=O)N[C@@H](CCC(N)=O)C(=O)O)[C@]2(C/C=C(/C)CCC=C(C)C)c3ccccc3N[C@H]12` (H-AGIF[X1]EQ-OH) returned an EC50 in test [1] of 1 nM. This molecule gave an Activity with Bacillus subtilis of 100%.

Take `CC[C@H](C)[C@H](N)C(=O)N[C@@H](Cc1ccccc1)C(=O)N1C[C@H](C(=O)O)[C@]2(C/C=C(/C)CCC=C(C)C)c3ccccc3N[C@H]12`: the concentration giving a half-maximal response (EC50) in test [1] came out at 160 nM. The molecule also displayed an Activity with Bacillus subtilis of 55%.

Take `CC[C@H](C)[C@H](N)C(=O)N[C@@H](Cc1ccccc1)C(=O)N1C[C@H](C(=O)N[C@@H](CCC(=O)O)C(=O)N[C@@H](CCC(N)=O)C(=O)O)[C@]2(C/C=C(/C)CCC=C(C)C)c3ccccc3N[C@H]12` (H-IF[X1]EQ-OH): the EC50 in test [1] turned out to be 6 nM. Also, the Activity in the test on Bacillus subtilis amounted to 100%.

Molecule `CC[C@H](C)[C@H](NC(=O)[C@@H](C)N)C(=O)N[C@@H](Cc1ccccc1)C(=O)N1C[C@H](C(=O)N[C@@H](CCC(=O)O)C(=O)N[C@@H](CCC(N)=O)C(=O)O)[C@]2(C/C=C(/C)CCC=C(C)C)c3ccccc3N[C@H]12` registered a 50% effective concentration (EC50) in test [1] of 3 nM. The molecule further yielded an Activity in the test with Bacillus subtilis of 100%.

`CC[C@H](C)[C@H](NC(=O)CN)C(=O)N[C@@H](Cc1ccccc1)C(=O)N1C[C@H](C(=O)O)[C@]2(C/C=C(/C)CCC=C(C)C)c3ccccc3N[C@H]12` had an EC50 in test [1] of 130 nM. Further, the Activity with Bacillus subtilis was determined as 60%.

Turning to `CC[C@H](C)[C@H](NC(=O)CN)C(=O)N[C@@H](Cc1ccccc1)C(=O)N1C[C@H](C(=O)N[C@@H](CCC(=O)O)C(=O)N[C@@H](C)C(=O)O)[C@]2(C/C=C(/C)CCC=C(C)C)c3ccccc3N[C@H]12` (H-GIF[X1]EA-OH), in test [1], a half-maximal effect (EC50) was put at 20 nM. Besides, in the test with Bacillus subtilis, the Activity was found to be 95%.
